Results: ChEMBL document CHEMBL1821702, “8,8-Dimethyldihydroberberine with improved bioavailability and oral efficacy on obese and diabetic mouse models” (Bioorg Med Chem, 2010)
Activity calls are given as the source filed them. The rule behind the calls is not given here.

Key:
[1] = species: Rattus norvegicus; assay: Induction of AMPK phosphorylation in 2 hrs serum starved rat differentiated L6 myotubes after 1 hr
How it was run: (§1)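 Fully differentiated L6 myotubes were serum-starved 2 h, then treated 1 h across a dose series. Phospho-AMPK (Thr172) and phospho-ACC (Ser79) were detected by Western blot. Three independent experiments.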

[2] = species: Rattus norvegicus; assay: Induction of AMPK-dependent ACC phosphorylation in 2 hrs serum starved rat differentiated L6 myotubes after 1 hr; how it was run: as §1
[3] = system: L6; assay: Increase in glucose uptake in rat differentiated L6 myotubes after 1 hr; format: functional, cell-based
How it was run: (§2)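 Fully differentiated L6 myotubes were serum-starved 2 h, then treated with compound for 15 min to 2 h (dose series at 1 h). Glucose uptake was measured relative to DMSO control. Mean of three independent experiments ± SE.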

[4] = Stability in acidic buffer at pH 2 after 6 hrs by HPLC; format: physicochemical; conditions: buffer, pH 2, 6 h
How it was run: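 A 0.5 mg/mL solution in acetonitrile was adjusted to pH 2 with H3PO4 and analyzed over 6 h by HPLC. Conditions: C18 column at 25 °C, 58% acetonitrile in 0.05 mol/L KH2PO4/0.005 mol/L SDS, 1 mL/min, detection at 320 nm.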

[5] = system: L6; assay: Increase in intracellular AMP:ATP ratio in rat differentiated L6 myotubes after 1 hr; format: functional, cell-based
How it was run: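 Differentiated L6 myotubes were serum-starved 2 h and incubated 1 h with increasing concentrations. Intracellular AMP, ADP and ATP were measured and the AMP:ATP ratio calculated, with berberine 5 µM as positive control. Three independent experiments ± SE.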

[6] = species: Rattus norvegicus; assay: Inhibition of electron transport protein complex 1-mediated cellular respiration in rat liver mitochondria assessed as consumption of oxygen at 2.5 to 40 uM using pyruvate as substrate
How it was run: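 Mitochondria isolated from rat liver. Complex I substrates 5 mM pyruvate plus 2 mM malate, with excess ADP (2.4 mM). Oxygen consumption read as dose–response. Three independent experiments, n = 5–7.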

[7] = Aqueous solubility of compound in distilled water; format: physicochemical
How it was run: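 Excess solid was suspended in distilled water and stirred 24 h at 25 ± 0.5 °C. The suspension was filtered, and dissolved concentration was measured by HPLC.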

[8] = Half life in 12 hrs fasting Sprague-Dawley rat at 10 mg/kg, po; format: ADME, organism-based; parameters: dose 10 mg/kg, route oral; conditions: in vivo
How it was run: (§3)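 Male Sprague–Dawley rats were fasted 12 h and gavaged at 10 mg/kg. Blood was taken retro-orbitally into heparin tubes from pre-dose to 24 h. Plasma levels of parent and of berberine/dihydroberberine were measured by LC–MS/MS.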

[9] = Cmax in 12 hrs fasting Sprague-Dawley rat at 10 mg/kg, po; format: ADME, organism-based; parameters: dose 10 mg/kg, route oral; conditions: in vivo; how it was run: as §3
[10] = Oral bioavailability in 12 hrs fasting Sprague-Dawley rat at 10 mg/kg; format: ADME, organism-based; conditions: in vivo; how it was run: as §3
[11] = system: Mus musculus; assay: Toxicity in high fat diet-fed C57BL/6J mouse assessed as change in body weight at 15 mg/kg/day, po for 6 weeks; format: organism-based; parameters: route oral; conditions: in vivo, 1008 h
How it was run: (§4)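 Male C57BL/6J mice (purchased at 6 weeks of age) fed 60 kcal% fat diet for 8 weeks, then randomized by body weight and fed glucose. Dosed orally once daily for 6 weeks in vehicle of 0.5% microcrystalline cellulose plus 1.6% lactose. Groups: high-fat vehicle, metformin 250 mg/kg positive control, chow-fed vehicle. Body weight and food intake recorded daily.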

[12] = system: Mus musculus; assay: Toxicity in high fat diet-fed C57BL/6J mouse assessed as change in food intake at 15 mg/kg/day, po for 6 weeks; format: organism-based; parameters: route oral; conditions: in vivo, 1008 h; how it was run: as §4
[13] = system: Mus musculus; assay: Antidiabetic activity in high fat diet-fed C57BL/6J mouse assessed as increase in glucose tolerance at 15 mg/kg/day, po for 4 weeks measured after 30 mins by intraperitoneal glucose tolerance test; format: functional, organism-based
How it was run: (§5)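 High-fat-diet (60 kcal%, 8 weeks) male C57BL/6J mice were randomized by body weight and fed glucose, then dosed orally once daily in cellulose/lactose vehicle. ipGTT was done at 4 weeks: D-glucose 2 g/kg ip, glucometer readings at 0, 15, 30, 60, 90 and 120 min. n = 5–8.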

[14] = system: Mus musculus; assay: Antidiabetic activity in high fat diet-fed C57BL/6J mouse assessed as increase in glucose tolerance at 15 mg/kg/day, po for 4 weeks measured after 120 mins by intraperitoneal glucose tolerance test; format: functional, organism-based; how it was run: as §5
[15] = system: Mus musculus; assay: Antidiabetic activity in high fat diet-fed C57BL/6J mouse assessed as alleviation of insulin resistance at 15 mg/kg/day, po for 4 weeks measured after 60 mins by insulin tolerance test; format: functional, organism-based
How it was run: (§6)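 Male C57BL/6J mice were fed a 60 kcal% fat diet for 8 weeks, randomized, then gavaged daily in 0.5% microcrystalline cellulose/1.6% lactose vehicle. ITT was run at 4 weeks: 6 h fast, insulin 0.75 U/kg ip, blood glucose at 0, 15, 30, 60, 90 and 120 min. Mean ± SE, n = 5–8.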

[16] = system: Mus musculus; assay: Antidiabetic activity in high fat diet-fed C57BL/6J mouse assessed as alleviation of insulin resistance at 15 mg/kg/day, po for 4 weeks measured after 90 mins by insulin tolerance test; format: functional, organism-based; how it was run: as §6
[17] = system: Mus musculus; assay: Antiobese activity in high fat diet-fed C57BL/6J mouse assessed as decrease in plasma triglyceride level at 15 mg/kg/day, po for 6 weeks; format: functional; parameters: scale not given: the % may be the effect or the level left
How it was run: (§7)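 DIO male C57BL/6J mice received daily oral dosing in cellulose/lactose vehicle for 6 weeks and were killed after the final dose. Plasma and liver triglycerides were measured by triglyceride assay kit, and fat depots were weighed.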

[18] = system: Mus musculus; assay: Antidiabetic activity in C57BLKS/J-db/db mouse assessed as reduction of fasting blood glucose level at 50 mg/kg/day, po for 4 weeks; format: functional; parameters: scale not given: the % may be the effect or the level left
[19] = system: Mus musculus; assay: Antidiabetic activity in C57BLKS/J-db/db mouse assessed as alleviation of glucose tolerance at 50 mg/kg/day, po for 3 weeks measured after 15 mins by intraperitoneal glucose tolerance test; format: functional, organism-based
How it was run: (§8)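 Male and female C57BLKS/J-db/db mice, randomized at 6 weeks of age by body weight and fed glucose, were gavaged once daily in vehicle (0.5% microcrystalline cellulose, 1.6% lactose). For ipGTT, D-glucose was given at 2 g/kg ip, and blood glucose was read by glucometer at 0, 15, 30, 60, 90 and 120 min.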

[20] = system: Mus musculus; assay: Antiobese activity in high fat diet-fed C57BL/6J mouse assessed as decrease in liver triglyceride level at 15 mg/kg/day, po for 6 weeks; format: functional; parameters: scale not given: the % may be the effect or the level left; how it was run: as §7
[21] = system: Mus musculus; assay: Antiobese activity in high fat diet-fed C57BL/6J mouse assessed as decrease in subcutaneous fat at 15 mg/kg/day, po for 6 weeks; format: functional; parameters: scale not given: the % may be the effect or the level left; how it was run: as §7
[22] = system: Mus musculus; assay: Antidiabetic activity in high fat diet-fed C57BL/6J mouse assessed as decrease in plasma insulin level at 15 mg/kg/day, po for 4 weeks; format: functional; parameters: scale not given: the % may be the effect or the level left
How it was run: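 DIO male C57BL/6J mice (60 kcal% fat diet for 8 weeks) were gavaged daily in 0.5% microcrystalline cellulose/1.6% lactose vehicle. Plasma insulin was determined by ELISA after 4 weeks of treatment. Mean ± SE, n = 5–8.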

[23] = system: Mus musculus; assay: Antidiabetic activity in C57BLKS/J-db/db mouse assessed as decrease in fed blood glucose level at 50 mg/kg/day, po for 3 weeks; format: functional; parameters: scale not given: the % may be the effect or the level left
[24] = system: Mus musculus; assay: Antidiabetic activity in C57BLKS/J-db/db mouse assessed as decrease in fed blood glucose level at 50 mg/kg/day, po for 4 weeks; format: functional; parameters: scale not given: the % may be the effect or the level left
[25] = system: Mus musculus; assay: Antidiabetic activity in C57BLKS/J-db/db mouse assessed as reduction of fasting blood glucose level at 50 mg/kg/day, po for 3 weeks; format: functional; parameters: scale not given: the % may be the effect or the level left
[26] = system: Mus musculus; assay: Antidiabetic activity in C57BLKS/J-db/db mouse assessed as alleviation of glucose tolerance at 50 mg/kg/day, po for 3 weeks measured after 90 mins by intraperitoneal glucose tolerance test; format: functional, organism-based; how it was run: as §8
[27] = system: Mus musculus; assay: Antidiabetic activity in C57BLKS/J-db/db mouse assessed as alleviation of glucose tolerance at 50 mg/kg/day, po for 3 weeks measured after 120 mins by intraperitoneal glucose tolerance test; format: functional, organism-based; how it was run: as §8
[28] = system: Mus musculus; assay: Antiobese activity in C57BLKS/J-db/db mouse assessed as decrease in plasma triglyceride level at 50 mg/kg/day, po […]; format: functional; parameters: scale not given: the % may be the effect or the level left
How it was run: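 db/db mice were gavaged once daily in 0.5% microcrystalline cellulose/1.6% lactose vehicle for 6 weeks and killed after the final dose. Plasma triglycerides were measured with a colorimetric triglyceride assay kit.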

[29] = system: Mus musculus; assay: Toxicity in C57BLKS/J-db/db mouse assessed as change in body weight at 50 mg/kg/day, po for 6 weeks; format: organism-based; parameters: route oral; conditions: in vivo, 1008 h
How it was run: (§9)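 db/db mice (half male, half female) were dosed by oral gavage daily for 6 weeks in 0.5% microcrystalline cellulose/1.6% lactose vehicle. Body weight and food intake were recorded daily. Mice were killed after the final dose, and liver and fat depots were weighed and expressed relative to body weight.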

[30] = system: Mus musculus; assay: Toxicity in C57BLKS/J-db/db mouse assessed as change in food intake at 50 mg/kg/day, po for 6 weeks; format: organism-based; parameters: route oral; conditions: in vivo, 1008 h; how it was run: as §9
[31] = system: L6; assay: Increase in glucose uptake in rat differentiated L6 myotubes at 20 uM in presence of 10 nM AMPK inhibitor compound C; format: functional, cell-based
[32] = system: Mus musculus; assay: Antidiabetic activity in C57BLKS/J-db/db mouse assessed as decrease in area under curve at 50 mg/kg/day, po for 4 weeks by insulin tolerance test; format: functional; parameters: scale not given: the % may be the effect or the level left
[33] = system: L6; assay: Increase in glucose uptake in rat differentiated L6 myotubes at 2.5 uM after 1 hr; format: functional; how it was run: as §2
[34] = system: L6; assay: Increase in glucose uptake in rat differentiated L6 myotubes at 20 uM after 1 hr; format: functional; how it was run: as §2
[35] = system: L6; assay: Increase in glucose uptake in rat differentiated L6 myotubes after 15 mins; format: functional; how it was run: as §2
[36] = system: L6; assay: Increase in glucose uptake in rat differentiated L6 myotubes after 2 hrs; format: functional; how it was run: as §2
[37] = system: L6; assay: Increase in glucose uptake in rat differentiated L6 myotubes after 1 hr relative to untreated control; format: functional; how it was run: as §2
[38] = system: Mus musculus; assay: Toxicity in C57BLKS/J-db/db mouse assessed as change in adipose tissue mass at 50 mg/kg/day, po for 6 weeks; format: organism-based; parameters: route oral; conditions: in vivo, 1008 h; how it was run: as §9
[39] = system: Mus musculus; assay: Toxicity in C57BLKS/J-db/db mouse assessed as change in fat to body weight ratio at 50 mg/kg/day, po for 6 weeks; format: organism-based; parameters: route oral; conditions: in vivo, 1008 h; how it was run: as §9
[40] = system: Mus musculus; assay: Toxicity in C57BLKS/J-db/db mouse assessed as change in liver to body weight ratio at 50 mg/kg/day, po for 6 weeks; format: organism-based; parameters: route oral; conditions: in vivo, 1008 h; how it was run: as §9
[41] = system: L6; assay: Increase in glucose uptake in rat differentiated L6 myotubes at 10 uM in presence of 100 nM PI-3 kinase inhibitor wortmannin

COc1ccc2c(c1OC)C(C)(C)[N+]1=C(C2)c2cc3c(cc2CC1)OCO3.[Cl-] [8,8-dimethyldihydroberberine]
Activity [1]: Dose-dependent effect | Activity [2]: Dose-dependent effect | Activity [3]: Dose-dependent effect | Stability [4]: Stable | Activity [5]: Dose-dependent effect | inhibition [6]: Dose-dependent effect | solubility [7]: 81 mg/mL | half-life [8]: 2.9 h | Cmax [9]: 17.8 ng/mL | bioavailability [10]: 10% | Activity [11]: Non-toxic | Activity [12]: Non-toxic | Activity [13]: Active | Activity [14]: Active | Activity [15]: Active | Activity [16]: Active | Activity [17]: 26% | Activity [18]: 24% | Activity [19]: Active | Activity [20]: 36% | Activity [21]: 36% | Activity [22]: 45% | Activity [23]: 24% | Activity [24]: 40% | Activity [25]: 24% | Activity [26]: Active | Activity [27]: Active | Activity [28]: 38% | Activity [29]: Non-toxic | Activity [30]: Non-toxic | Activity [31]: inactive | Activity [32]: 28% | Activity [33]: 48% | Activity [34]: 67% | Activity [35]: 28% | Activity [36]: 84% | Activity [37]: 37% | Activity [38]: Non-toxic | Activity [39]: Non-toxic | Activity [40]: Non-toxic | Activity [41]: Active
